Experimental data from ChEMBL document CHEMBL4257580, “Tanshinone-IIA-Based Analogues of Imidazole Alkaloid Act as Potent Inhibitors To Block Breast Cancer Invasion and Metastasis in Vivo” (J Med Chem, 2018).

Experiments:
MDA-MB-231 = test: Antiproliferative activity against human MDA-MB-231 cells after 72 hrs by MTT assay; assay type: functional, cell-based; details: MDA-MB-231, 72 h
Method in brief: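 MDA-MB-231 cells grown in DMEM with 10% FBS and penicillin/streptomycin at 37 °C under 5% CO2. Seeded at 5×10^3 cells/well for 24 h, then exposed to compound across a concentration range for 72 h. MTT (5 mg/mL in PBS) added for 5 h, formazan dissolved in DMSO, absorbance read at 570 nm. Three repeats.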

HepG2 = test: Antiproliferative activity against human HepG2 cells after 72 hrs by MTT assay; assay type: functional, cell-based; details: HepG2, 72 h
Method in brief: (§1)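 A549, HeLa, HepG2 and normal liver L02 cells kept in DMEM with 10% FBS at 37 °C under 5% CO2. Plated at 5×10^3 cells/well for 24 h, then treated with graded concentrations for 72 h. Viability measured by MTT reduction (5 h), formazan dissolved in DMSO and read at 570 nm. Three repeats.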

HeLa = test: Antiproliferative activity against human HeLa cells after 72 hrs by MTT assay; assay type: functional, cell-based; method in brief: as §1
A549 = test: Antiproliferative activity against human A549 cells after 72 hrs by MTT assay; assay type: functional, cell-based; details: A549, 72 h; method in brief: as §1
L02 = test: Antiproliferative activity against human L02 cells after 72 hrs by MTT assay; assay type: cell-based; details: L02, 72 h; method in brief: as §1

| Structure (SMILES) | IC50 (MDA-MB-231) [µM] | IC50 (HepG2) [µM] | IC50 (HeLa) [µM] | IC50 (A549) [µM] | IC50 (L02) [µM] |
| --- | --- | --- | --- | --- | --- |
| Cc1coc2c3ccc4c(c3c3[nH]c(-c5cccc(O)c5)nc3c12)CCCC4(C)C | 25.5 | 37.1 | 52.6 | 18.4 | 32.9 |
| Cc1coc2c3ccc4c(c3c3[nH]c(-c5ccc(C(F)(F)F)cc5)nc3c12)CCCC4(C)C | 44.3 | 25.2 | 65.3 | 48.8 | 30.7 |
| Cc1coc2c3ccc4c(c3c3[nH]c(-c5ccccc5O)nc3c12)CCCC4(C)C | 20.2 | 26.3 | 84.3 | 4.9 | 51.9 |
| COc1cccc2c1C(=O)c1c(O)c3c(c(O)c1C2=O)C[C@@](O)(C(=O)CO)C[C@@H]3O[C@H]1C[C@H](N)[C@H](O)[C@H](C)O1 [DOXORUBICIN] | 8.53 | 4.3 | 8.66 | 3.4 | 3.6 |
| Cc1coc2c3ccc4c(c3c3[nH]c(-c5cccc([N+](=O)[O-])c5)nc3c12)CCCC4(C)C | 48.8 | 33.9 | > 300 | 63.7 | > 300 |
| COc1ccc(-c2nc3c([nH]2)c2c4c(ccc2c2occ(C)c32)C(C)(C)CCC4)cc1 | 21.1 | 13.9 | 62 | 35.3 | 84 |
| COc1ccccc1-c1nc2c([nH]1)c1c3c(ccc1c1occ(C)c21)C(C)(C)CCC3 | 110 | 126 | > 300 | 45.9 | 86.8 |
| Cc1coc2c3ccc4c(c3c3[nH]c(-c5ccc([N+](=O)[O-])cc5)nc3c12)CCCC4(C)C | 30.7 | 31 | 157 | 24.9 | > 300 |

More lines, main results first:

| IC50 (MDA-MB-231) [µM] | IC50 (HepG2) [µM] | IC50 (HeLa) [µM] | IC50 (A549) [µM] | Structure (SMILES) | IC50 (L02) [µM] |
| --- | --- | --- | --- | --- | --- |
| 52.7 | 43.8 | 68.8 | 31.4 | Cc1coc2c3ccc4c(c3c3[nH]c(-c5cccc(C(F)(F)F)c5)nc3c12)CCCC4(C)C | 54.5 |
| 116 | 65.7 | 193 | 53.2 | Cc1coc2c1C(=O)C(=O)c1c-2ccc2c1CCCC2(C)C [TANSHINONE IIA] | 78.5 |
| 23.6 | 24.8 | 115 | 203 | Cc1coc2c3ccc4c(c3c3[nH]c(-c5ccccc5[N+](=O)[O-])nc3c12)CCCC4(C)C | > 300 |
| 52.3 | 28.4 | 67.8 | 40.1 | COc1cccc(-c2nc3c([nH]2)c2c4c(ccc2c2occ(C)c32)C(C)(C)CCC4)c1 | > 300 |
| 23.8 | 38.4 | 61 | 25.6 | Cc1coc2c3ccc4c(c3c3[nH]c(-c5ccccc5C(F)(F)F)nc3c12)CCCC4(C)C | 93.9 |
